A short description of data set [1]: Dissociation constant, pKa of the compound. The class given is physicochemical.
Data set [2] concerns the target Acetylcholinesterase (Homo sapiens, UniProt P22303). As to the kind of experiment: Inhibition of AChE (unknown origin) by Ellman colorimetric method.
The test system of data set [3] is Aedes aegypti. As to the kind of experiment: Insecticidal activity against third-instar larvae of Aedes aegypti assessed as mortality at 140 ppm after 24 to 48 hrs. The format is functional, organism-based. A digest of the protocol: (§1)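 Diagnostic screen with third-instar larvae. Five larvae per pot, four replicates per concentration. Compounds tested at 300, 270, 180, 140, 70, 60, 45 and 25 ppm. Control pots held 1% DMSO only. Mortality was scored at 24 and 48 h. Larvae that could not reach the water surface when touched were counted as dead.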

Data set [4] concerns Aedes aegypti. As to the kind of experiment: Insecticidal activity against third-instar larvae of Aedes aegypti assessed as mortality at 180 ppm after 24 to 48 hrs. The class given is functional, organism-based. A digest of the protocol:
as §1

For data set [5], the system named is Aedes aegypti. Kind of data set: Insecticidal activity against third-instar larvae of Aedes aegypti assessed as mortality at 300 ppm after 24 to 48 hrs. The class given is functional, organism-based. The method, boiled down: as §1
In data set [6] the test system is Aedes aegypti. As to the kind of experiment: Insecticidal activity against third-instar larvae of Aedes aegypti assessed as mortality after 24 hrs. The class given is functional. The method, boiled down: (§2)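 In a second bioassay, third-instar larvae were exposed to 150, 130, 100, 85 and 55 ppm, with a 1% DMSO control. Five larvae per pot, four replicates. Death was scored as failure to reach the water surface when touched, at 24 h or 48 h. LC50 and LC99 with confidence intervals came from probit analysis.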

The test system of data set [7] is Aedes aegypti. As to the kind of experiment: Insecticidal activity against third-instar larvae of Aedes aegypti assessed as mortality after 48 hrs. The class given is functional. A digest of the protocol:
as §2

Data set [8] has as its system Aedes aegypti. As to the kind of experiment: Insecticidal activity against third-instar larvae of Aedes aegypti assessed as mortality at 60 ppm after 24 to 48 hrs. The format is functional, organism-based. A digest of the protocol:
as §1

Data set [9] concerns Aedes aegypti. Kind of data set: Insecticidal activity against third-instar larvae of Aedes aegypti assessed as mortality at 25 ppm after 24 to 48 hrs. The format is functional, organism-based. The method, boiled down:
as §1

Data set [10] relates to Aedes aegypti. Kind of data set: Insecticidal activity against third-instar larvae of Aedes aegypti assessed as mortality at 270 ppm after 24 to 48 hrs. The format is functional, organism-based. The method, boiled down: as §1
For data set [11], the system named is Aedes aegypti. Kind of data set: Insecticidal activity against third-instar larvae of Aedes aegypti assessed as mortality at 70 ppm after 24 to 48 hrs. The class given is functional, organism-based. A digest of the protocol:
as §1

In data set [12] the test system is Aedes aegypti. As to the kind of experiment: Insecticidal activity against third-instar larvae of Aedes aegypti assessed as mortality at 45 ppm after 24 to 48 hrs. The format is functional, organism-based. A digest of the protocol: as §1
Data set [13] concerns Aedes aegypti. As to the kind of experiment: Insecticidal activity against third-instar larvae of Aedes aegypti assessed as mortality. The class given is functional. The method, boiled down: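 Third-instar larvae exposed in a diagnostic screen to 1000, 300, 270, 180, 140, 70, 60, 45 and 25 ppm. Five larvae per pot, four replicates per concentration, 1% DMSO-only control. Mortality scored at 24 and 48 h; larvae unable to reach the water surface when touched were counted dead.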

Values after ≈ are worked out from the molar mass of the structure shown. Active and inactive are the calls of the source. The rule behind the calls is not given here.

Chain of Acetylcholinesterase (P22303 whole entry): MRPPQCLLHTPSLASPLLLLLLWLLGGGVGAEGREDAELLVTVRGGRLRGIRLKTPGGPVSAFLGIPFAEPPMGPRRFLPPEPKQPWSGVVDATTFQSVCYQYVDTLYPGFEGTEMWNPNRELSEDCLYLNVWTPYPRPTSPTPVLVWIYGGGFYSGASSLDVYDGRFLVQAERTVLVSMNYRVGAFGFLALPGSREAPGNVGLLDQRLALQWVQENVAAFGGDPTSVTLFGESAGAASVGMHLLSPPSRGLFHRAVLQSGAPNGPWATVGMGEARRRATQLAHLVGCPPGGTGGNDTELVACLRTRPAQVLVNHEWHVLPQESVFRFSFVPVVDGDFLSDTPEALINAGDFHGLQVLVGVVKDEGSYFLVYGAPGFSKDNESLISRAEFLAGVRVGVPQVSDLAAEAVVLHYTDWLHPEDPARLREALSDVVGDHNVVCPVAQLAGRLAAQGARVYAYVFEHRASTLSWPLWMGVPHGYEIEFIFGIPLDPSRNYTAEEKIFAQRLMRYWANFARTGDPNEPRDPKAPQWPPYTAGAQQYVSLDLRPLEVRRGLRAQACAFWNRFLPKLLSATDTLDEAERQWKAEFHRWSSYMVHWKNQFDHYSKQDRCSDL

As to `COc1cc(C(C#N)N2CCN(C)CC2)cc(OC)c1OC` (racemic), in data set [1], the pKa (in general, the negative logarithm of the acid dissociation constant) was 7.6. In data set [2], inhibition was half-maximal at 406 µM (IC50).

Consider `N#CC(c1ccc2c(c1)OCO2)N1CCOCC1` (racemic), for which, in data set [3], the outcome was Active. Further, the pKa in [1] worked out at 2.2. Besides, the IC50 – broadly, the concentration that inhibits the measured activity by half – in data set [2] turned out to be 58 µM.

Consider `COc1cc(C(C#N)N2CCOCC2)cc(OC)c1OC` (racemic), for which the pKa in data set [1] was 2.1. Also, the IC50 in data set [2] is 389 µM.

For `CN1CCN(C(C#N)c2ccc3c(c2)OCO3)CC1` (racemic), the pKa in [1] was 7.6. In data set [2], this molecule came in with an IC50 of 275 µM.

As to `N#CC(c1ccc(O)cc1)N1CCOCC1` (racemic), the pKa in [1] was 2.4.

With `COc1ccc(C(C#N)N2CCCCC2)cc1OC` (racemic), the result in [4] and in data set [5] was Active. The LC99 was found to be 147.54 ppm in [6] and 155.57 ppm in [7]. In addition, the 50% lethal concentration (LC50) – broadly, the concentration that kills 50% of the test population – in data set [6] (Aedes aegypti, 24 h) was 88.1 µg/mL (≈ 338 µM); in data set [7] (Aedes aegypti, 48 h), 87.5 µg/mL (≈ 336 µM). This molecule also gave a pKa in data set [1] of 4. The IC50 in [2] was 45 µM.

`N#CC(c1ccc(O)cc1)N1CCCCC1` (racemic): the pKa in data set [1] amounted to 4.2. This molecule also displayed an IC50 in data set [2] of 93 µM.

Turning to `COc1cc(C(C#N)N2CCCCC2)ccc1O` (racemic), in [1], the pKa was 4.1. In addition, in [2], the IC50 came to 448 µM.

Regarding `COc1cc(C(C#N)N2CCOCC2)ccc1O` (racemic), the pKa in [1] was determined as 2.3. This molecule also gave an IC50 in data set [2] of 409 µM.

For the molecule `COc1ccc(C(C#N)N2CCN(C)CC2)cc1OC` (racemic), the pKa in [1] is 7.6. In data set [2], it took 379 µM to reach half-maximal inhibition (IC50).

As to `COc1ccc(C(C#N)N2CCCC2)cc1OC` (racemic), the outcome in [4], in data set [8], in [3] and in data set [9] was Active. Further, the pKa in data set [1] is 4.3. In [2], this molecule had an IC50 of 42 µM.

For `COc1ccc(C(C#N)N2CCOCC2)cc1OC` (racemic), the outcome in data set [3] was Active. For the same molecule, in data set [1], the pKa came out at 2.2. The IC50 in [2] turned out to be 54 µM.

`N#CC(c1ccc2c(c1)OCO2)N1CCCCC1` (racemic): the outcome in [4], in data set [10], in [11], in data set [3], in data set [12] and in data set [9] was Active. In data set [1], this molecule displayed a pKa of 4. In addition, in data set [2], the IC50 came out at 61.4 µM.

For the molecule `N#CC(c1ccc2c(c1)OCO2)N1CCCC1` (racemic), the outcome in data set [4], in [10] and in data set [3] was Active. In addition, the pKa in [1] is 4.3. Also, in [2], 51 µM corresponded to half-maximal inhibition (IC50).

As for `COc1cc(C(C#N)N2CCCCC2)cc(OC)c1OC` (racemic), the pKa in data set [1] turned out to be 3.9. Moreover, inhibition in data set [2] was half-maximal at 381 µM (IC50).

`COc1cc(C(C#N)N2CCCC2)cc(OC)c1OC` (racemic) came in with a pKa in data set [1] of 4.2. For the same molecule, in data set [2], the IC50 came to 321 µM.

In the case of `COc1ccc(C(C#N)N2CCCCC2)cc1O` (racemic), the pKa in data set [1] was determined as 4. In data set [2], this molecule yielded an IC50 of 478 µM.

Molecule `COc1ccc(C(C#N)N2CCCC2)cc1O` (racemic) gave a pKa in data set [1] of 4.3. This molecule yielded an IC50 in data set [2] of 394 µM.

The molecule `COc1ccc(C(C#N)N2CCOCC2)cc1O` (racemic) returned a pKa in [1] of 2.2. The same molecule yielded an IC50 in data set [2] of 363 µM.

`COc1ccc(C(C#N)N2CCN(C)CC2)cc1O` (racemic): in [1], the pKa turned out to be 7.7. This molecule also gave an IC50 in [2] of 350 µM.

As for `COc1cc(C(C#N)N2CCCC2)ccc1O` (racemic), in data set [1], the pKa was 4.4. This molecule also gave an IC50 in [2] of 358 µM.

The molecule `COc1cc(C(C#N)N2CCN(C)CC2)ccc1O` (racemic) displayed a pKa in data set [1] of 7.7. In data set [2], the IC50 was 340 µM.

Take `N#CC(c1ccc(O)cc1)N1CCCC1` (racemic): in data set [1], the pKa is 4.5.

In data set [1], `CN1CCN(C(C#N)c2ccc(O)cc2)CC1` (racemic) yielded a pKa of 7.7.

In [2], `CCOP(=S)(OCC)Oc1cc(C)nc(C(C)C)n1` [DIMPYLATE] gave an IC50 of 1.9 µM.

As to `COP(=S)(OC)Oc1ccc(Sc2ccc(OP(=S)(OC)OC)cc2)cc1` [TEMEFOS], the LC50 in data set [13] is 0.006 µg/mL (≈ 0.0129 µM).

These data come from ChEMBL document CHEMBL3232744, “Design, synthesis, acetylcholinesterase inhibition and larvicidal activity of girgensohnine analogs on Aedes aegypti, vector of dengue fever” (Eur J Med Chem, 2014).
